Assay results from different studies.
Lines come from different studies, so protocols differ.
Target: Serine/threonine-protein kinase PAK 1 (PAK1, Homo sapiens, UniProt Q13153)

O=C(Nc1c[nH]nc1C(=O)NC1CCNCC1)c1cc(F)cc(F)c1 — remaining binding (binding, competition with immobilised ligand; 1 µM): 100%
CN(C)c1ncc(F)c(-c2cnn3ncccc23)n1 — remaining binding (binding; 1 µM): 87%
C[C@@H]1CN(c2ccc3ncc(-c4ccc5[nH]nc(C6CC6)c5c4)n3n2)C[C@H](C)O1 — remaining binding (binding, competition with immobilised ligand; 0.5 µM): 98%
NS(=O)(=O)c1cc(NC(=O)Cc2ccccc2)ccc1Oc1cccc(Cl)c1 — remaining binding (cell-free assay, competition with immobilised ligand; 1 µM): 88%
O=C(c1ccc(Nc2ncc(Cl)c(-c3cc4ccccc4s3)n2)cc1)N1CCC(N2CCCC2)CC1 — remaining binding (binding, competition with immobilised ligand; 1 µM): 85%
COc1cc(-c2cn(C3CCc4c(F)cccc4N(CC(F)(F)F)C3=O)nn2)ccc1-n1cnc(C)c1 (centres unmarked) — remaining binding (cell-free assay, competition with immobilised ligand; 1 µM): 93%
O=C(c1ccc(Nc2nccc(-c3cc4ccccc4s3)n2)cc1)N1CCC(N2CCCC2)CC1 — remaining binding (binding, competition with immobilised ligand; 1 µM): 80%
F[C@@H]1CCN(c2nccc(-c3cnn4ncccc34)n2)C1 — remaining binding (binding; 1 µM): 100%
c1cncc(-c2cccc(Nc3nccc(NC4CCCCC4)n3)c2)c1 — remaining binding (binding, competition with immobilised ligand; 10 µM): 85%
CCN1CCN(Cc2ccc(C(=O)Nc3ccc(C)c(Oc4ccc5c(c4)CC(=O)N5)c3)cc2C(F)(F)F)CC1 — remaining binding (binding, competition with immobilised ligand; 1 µM): 100%
COc1cnc(Nc2cccc(S(N)(=O)=O)c2)nc1N1CCN(c2ccccc2)C(=O)C1 — remaining binding (binding, competition with immobilised ligand; 1 µM): 100%
N[C@@H]1CCN(c2nccc(-c3cnn4ncccc34)n2)C1 — remaining binding (binding; 1 µM): 100%
CO[C@@H](C)c1c(Nc2ccc([C@@H](N(C)C(=O)C3CCS(=O)(=O)CC3)C(F)(F)F)cc2)cnc2cc(Cl)nn12 — remaining binding (cell-free assay, competition with immobilised ligand; 1 µM): 83%
Cc1cnn2ncc(-c3ccnc(N(C)C)n3)c2c1 — remaining binding (binding; 1 µM): 71%
COc1ncc2cc3ccccc3nc2c1C#N — remaining binding (cell-free assay, competition with immobilised ligand; 5 µM): 97%
C[C@H](c1ccnc(Nc2nc3ccc(-c4cc(N(C)C)ncn4)cc3[nH]2)c1)N1CCN(C(=O)CC(F)(F)F)CC1 — remaining binding (cell-free assay, competition with immobilised ligand; 0.1 µM): 77%
O=C(NCCCN1CCOCC1)c1ccc(Nc2nccc(-c3cc4ccccc4s3)n2)cc1 — remaining binding (binding, competition with immobilised ligand; 1 µM): 84%
CC1CCCN1c1nccc(-c2cnn3ncccc23)n1 (centres unmarked) — remaining binding (binding; 1 µM): 100%
CO[C@H]1CC[C@H](CNc2ccc(S(=O)(=O)NC(=O)c3ccc(N4CCN(CC5=C(c6ccc(Cl)cc6)CC(C)(C)CC5)CC4)cc3Oc3cnc4[nH]ccc4c3)cc2[N+](=O)[O-])CC1 — remaining binding (cell-free assay, competition with immobilised ligand; 1 µM): 78%
CN(c1nccc(-c2cnn3ncccc23)n1)C1CC1 — remaining binding (binding; 1 µM): 100%
O=C(Nc1cccnn1)N1CCC(=Cc2cccc(Oc3ccc(C(F)(F)F)cn3)c2)CC1 — remaining binding (cell-free assay, competition with immobilised ligand; 1 µM): 72%
CN(CCCC(F)(F)F)c1nccc(-c2cnn3ncccc23)n1 — remaining binding (binding; 1 µM): 98%
Cc1nc(C2CCN(C(=O)c3ccc(OC(F)(F)F)cc3N)CC2)c2ncc(N3CCN(C)CC3)cc2n1 — remaining binding (cell-free assay, competition with immobilised ligand; 1 µM): 100%
